Measured values reported in ChEMBL document CHEMBL1144143, “Phenolic glycosides from Dirca palustris” (J Nat Prod, 1999).
The source made the active and inactive calls. The rule behind the calls is not given here.

Tests used:
[1] = Antioxidation activity assessed as inhibition of peroxidation of liposome at 4.31 ug/mL; assay type: physicochemical; conditions: artificial membrane
In short: (§1)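 Fe2+-initiated peroxidation of large unilamellar liposomes made from 1-stearoyl-2-linoleoyl-phosphocholine with the fluorescent probe 3-[p-(6-phenyl)-1,3,5-hexatrienyl]phenylpropionic acid. Liposomes were extruded through a 100 nm membrane. The assay used Chelex-treated HEPES buffer at pH 7.0 with NaCl, at 23 °C, with test agent in DMSO. Reaction was started with 20 µM FeCl2 (final). Fluorescence (excitation 384 nm) was read every 3 min for 21 min. Positive controls were at 10 µM final.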

[2] = Inhibition of insect cell COX2 at 125 ug/mL
In short: (§2)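 COX-II was an insect cell lysate preparation, diluted in Tris at pH 7.0 to about 1.5 mg protein/mL. O2 uptake was measured at 37 °C by oxygen electrode. Mixture: 0.1 M Tris at pH 7.0, phenol, hemoglobin and 100 µmol arachidonic acid. Compound was added in DMSO, and the reaction was started by adding enzyme protein.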

[3] = Antioxidation activity assessed as inhibition of peroxidation of liposome; assay type: physicochemical; conditions: artificial membrane; in short: as §1
[4] = biological target: T1, Prostaglandin G/H synthase 1 (Ovis aries) (UniProt P05979); experiment: Inhibition of sheep COX1 at 125 ug/mL
T1 sequence (whole entry): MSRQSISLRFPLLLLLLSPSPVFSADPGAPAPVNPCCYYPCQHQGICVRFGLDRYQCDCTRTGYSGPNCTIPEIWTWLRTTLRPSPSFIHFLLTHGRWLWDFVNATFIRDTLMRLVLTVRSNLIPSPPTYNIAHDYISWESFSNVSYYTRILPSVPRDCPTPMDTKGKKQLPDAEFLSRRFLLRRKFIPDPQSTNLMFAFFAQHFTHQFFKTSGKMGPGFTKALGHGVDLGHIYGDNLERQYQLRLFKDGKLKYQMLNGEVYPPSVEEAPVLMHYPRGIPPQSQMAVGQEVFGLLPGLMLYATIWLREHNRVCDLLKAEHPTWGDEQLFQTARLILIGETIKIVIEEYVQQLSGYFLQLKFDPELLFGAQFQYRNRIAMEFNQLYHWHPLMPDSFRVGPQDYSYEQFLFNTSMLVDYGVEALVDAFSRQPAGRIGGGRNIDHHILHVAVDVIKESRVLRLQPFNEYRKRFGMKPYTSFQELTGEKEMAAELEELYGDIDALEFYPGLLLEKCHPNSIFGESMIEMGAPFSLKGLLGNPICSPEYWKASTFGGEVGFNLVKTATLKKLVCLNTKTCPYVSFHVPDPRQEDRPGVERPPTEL
In short: (§3)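 COX-I. Initial rate of O2 uptake measured at 37 °C with an oxygen electrode. Mixture: 0.1 M Tris at pH 7.0, 1 mmol phenol, 85 µg hemoglobin and 100 µmol arachidonic acid. Compound was added in DMSO, with a DMSO-only control. Reaction was started with 5-25 µg microsomal protein. Results are expressed as % inhibition.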

[5] = biological target: T1, Prostaglandin G/H synthase 1 (Ovis aries); conditions: 180 ug/mL
[6] = Inhibition of insect cell COX2 at 200 ug/mL; in short: as §2
[7] = Antioxidation activity assessed as inhibition of peroxidation of liposome at 60 ug/mL; assay type: physicochemical; conditions: artificial membrane; in short: as §1
[8] = biological target: T1, Prostaglandin G/H synthase 1 (Ovis aries); experiment: Inhibition of sheep COX1; in short: as §3
[9] = biological target: T1, Prostaglandin G/H synthase 1 (Ovis aries); conditions: 2.52 ug/mL
[10] = Antioxidation activity assessed as inhibition of peroxidation of liposome at 1.66 ug/mL; assay type: physicochemical; conditions: artificial membrane; in short: as §1
[11] = Antioxidation activity assessed as inhibition of peroxidation of liposome at 2.20 ug/mL; assay type: physicochemical; conditions: artificial membrane; in short: as §1
[12] = biological target: T1, Prostaglandin G/H synthase 1 (Ovis aries); experiment: Inhibition of sheep COX1 at 200 ug/mL; in short: as §3
[13] = biological target: T1, Prostaglandin G/H synthase 1 (Ovis aries); conditions: 2.06 ug/mL
[14] = Antioxidation activity assessed as inhibition of peroxidation of liposome at 1.80 ug/mL; assay type: physicochemical; conditions: artificial membrane
In short: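 Large unilamellar liposomes (100 nm extrusion) of 1-stearoyl-2-linoleoyl phosphatidylcholine carrying a phenylhexatrienyl-phenylpropionic acid fluorescent probe, in Chelex-treated HEPES pH 7.0 with NaCl. Test compound added in DMSO. Peroxidation started with FeCl2 (20 µM Fe2+ final) at 23 °C. Fluorescence (excitation 384 nm) read every 3 min for 21 min; the fall in relative intensity gives the peroxidation rate.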

In the case of VITAMIN E, the “inhibition (INH)” value [1] is reported as 7%.

For `COc1cc(/C=C/CO)c(OC)c(O[C@@H]2O[C@H](CO)[C@@H](O)[C@H](O)[C@H]2O)c1`, the Activity [2] was “inactive”, the Activity [3] was “Not Active” and the inhibition [4] was 9.2%.

Work on `CC(=O)Oc1ccccc1C(=O)O` yielded an inhibition [5] of 52.1%.

In the case of `COc1ccc(-c2cc(=O)c3c(OC)cc(O[C@@H]4O[C@H](CO[C@H]5O[C@H](C)[C@@H](O)[C@H](O)[C@H]5O)[C@@H](O)[C@H](O)[C@H]4O)cc3o2)cc1OC`, the Activity [6] is reported as “inactive”, the “inhibition (INH)” value [7] is reported as 67% and the Activity [8] is reported as “inactive”.

For `COc1ccc(-c2cc(=O)c3c(OC)cc(O[C@@H]4O[C@H](CO[C@H]5OC[C@@H](O)[C@H](O)[C@H]5O)[C@@H](O)[C@H](O)[C@H]4O)cc3o2)cc1`, the Activity [6] was “inactive”, the “inhibition (INH)” value [7] was 78% and the Activity [8] was “inactive”.

`COc1ccc2cc([C@H](C)C(=O)O)ccc2c1` gave an inhibition [9] of 58%.

With `CC(C)(C)c1cc(O)ccc1O` [E319] the “inhibition (INH)” value [10] was 90%.

For `Cc1cc(C(C)(C)C)c(O)c(C(C)(C)C)c1` [BUTYLATED HYDROXYTOLUENE], the “inhibition (INH)” value [11] was 81%.

With `COc1ccc(-c2cc(=O)c3c(OC)cc(O[C@@H]4O[C@H](CO[C@H]5OC[C@@H](O)[C@H](O)[C@H]5O)[C@@H](O)[C@H](O)[C@H]4O)cc3o2)cc1OC` the Activity [6] was “inactive”, the “inhibition (INH)” value [7] was 98% and the Activity [8] was “inactive”.

For `COc1cc(O[C@@H]2O[C@H](CO[C@H]3OC[C@@H](O)[C@H](O)[C@H]3O)[C@@H](O)[C@H](O)[C@H]2O)cc2oc(-c3ccc(O)cc3)cc(=O)c12`, the Activity [6] was “inactive”, the “inhibition (INH)” value [7] was 71% and the inhibition [12] was 12.5%.

Molecule `CC(C)Cc1ccc(C(C)C(=O)O)cc1` (configuration not stated) has an inhibition [13] of 53.3%.

In the case of `COc1ccc(O)c(C(C)(C)C)c1.COc1ccc(O)cc1C(C)(C)C` [BUTYLATED HYDROXYANISOLE], the “inhibition (INH)” value [14] is reported as 91%.
